Results: ChEMBL document CHEMBL1122889, “Amino acid derived latent isocyanates: irreversible inactivation of porcine pancreatic elastase and human leukocyte elastase” (J Med Chem, 1985)

Experiments:
[1] = target: T1, Neutrophil elastase (Homo sapiens) (UniProt P08246); assay: Percent inhibition against human leukocyte elastase; details: concentration not given here
T1 sequence (whole entry): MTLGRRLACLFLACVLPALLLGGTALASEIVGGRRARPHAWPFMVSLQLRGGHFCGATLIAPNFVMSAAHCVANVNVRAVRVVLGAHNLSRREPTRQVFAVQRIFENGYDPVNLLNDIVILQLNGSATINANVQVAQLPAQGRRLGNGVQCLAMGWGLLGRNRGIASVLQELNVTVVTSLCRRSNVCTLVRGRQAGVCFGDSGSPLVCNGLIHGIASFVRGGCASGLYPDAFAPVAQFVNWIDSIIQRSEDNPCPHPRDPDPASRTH
Method in brief: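 HLE, 1.53 × 10⁻⁴ M stock in Tris-HCl pH 7.5, was incubated with inhibitor for 20 min. Residual activity was assayed by adding succinyltrialanyl-p-nitroanilide (2.3 × 10⁻³ M stock in Tris buffer).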

[2] = target: T2, Pancreatic elastase (Sus scrofa) (UniProt P08419+P00772); assay: Percent inhibition against porcine pancreatic elastase; format: protein assay; details: concentration not given here
Method in brief: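 PPE, 4.50 × 10⁻⁶ M stock in phosphate buffer pH 6.5, was incubated at 25 °C for 20 min with inhibitor (2.50 × 10⁻³ M stock in acetonitrile). Remaining activity was assayed by adding Boc-L-alanyl-p-nitroanilide (2.22 × 10⁻² M stock).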

[3] = target: T2, Pancreatic elastase (Sus scrofa); assay: k3 value was evaluated for the inhibition of porcine pancreatic Elastase; format: protein assay
Method in brief: (§1)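 PPE, 9.0 × 10⁻⁶ M, incubated with inhibitor in acetonitrile in 50 mM phosphate pH 6.5 at 25 °C, at inhibitor:enzyme ratios of 20–150. Aliquots taken over time were assayed with Boc-L-Ala-p-nitrophenyl ester: 30 s preincubation, then absorbance change over 2 min at 347.5 nm. Controls contained acetonitrile. Kobs came from ln(Et/E0) vs time, two runs per concentration. Ki and k3 came from the double-reciprocal replot, and k3/Ki was computed.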

[4] = target: T2, Pancreatic elastase (Sus scrofa); assay: k3/k1 ratio of the compound; format: protein assay; method in brief: as §1
Pancreatic elastase = Pancreatic elastase (Sus scrofa, UniProt P08419+P00772); assay: Ki value was evaluated for the inhibition of porcine pancreatic elastase; format: protein assay; method in brief: as §1
[5] = target: T2, Pancreatic elastase (Sus scrofa); assay: k3 value was evaluated for the inhibition of porcine pancreatic elastase; format: protein assay; method in brief: as §1
Neutrophil elastase = target: T3, Neutrophil elastase (Homo sapiens, UniProt P08246); assay: Ki value was evaluated for the inhibition of human leukocyte elastase
T3 sequence (P08246 whole entry): T1 sequence (whole entry)
Method in brief: (§2)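 HLE, 1.6 × 10⁻⁷ M, in Tris-HCl buffer pH 8.0 at 25 °C. Inhibitor was dissolved in N-methylpyrrolidinone. Loss of activity was followed continuously with succinyl-L-trialanyl-p-nitroanilide at 410 nm as a pseudo-first-order reaction, and rate constants were found by the Tsou method. Ki and k3 were taken from the double-reciprocal replot 1/kobsd vs 1/[I].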

[6] = target: T1, Neutrophil elastase (Homo sapiens); assay: k3 value was evaluated for the inhibition of human leukocyte elastase; method in brief: as §2

SMILES | k3 [3] | Ki (Pancreatic elastase) | also measured
COC(=O)C(CCSC)N=C=O (centres undefined) |  |  | inhibition [1]: 100%; inhibition [2]: 27%
CCCC(N=C=O)C(=O)OC (centres undefined) |  |  | inhibition [1]: 100%; inhibition [2]: 98%
CCC(C)[C@H](NC(=O)n1ccnc1)C(=O)OC (some centres undefined) | 0.07 min⁻¹ | 1220 µM | k3/k1 [4]: 1 M⁻¹ s⁻¹
CCCCNC(=O)n1ccnc1 |  | 1400 µM | k3 [5]: 0.011 s⁻¹
COC(=O)[C@H](CCSC)NC(=O)n1ccnc1 |  |  | inhibition [1]: 100%; inhibition [2]: 0%
CCCCC(NC(=O)n1ccnc1)C(=O)OC (centres undefined) | 0.255 min⁻¹ | 1940 µM | Ki (Neutrophil elastase): 1000 µM; k3 [6]: 10 min⁻¹
COC(=O)[C@H](CC(C)C)NC(=O)n1ccnc1 | 0.04 min⁻¹ | 1170 µM | k3/k1 [4]: 0.5 M⁻¹ s⁻¹
COC(=O)[C@@H](NC(=O)n1ccnc1)C(C)C |  | 1110 µM | Ki (Neutrophil elastase): 1800 µM; k3 [5]: 0.00305 s⁻¹; k3 [6]: 20.8 min⁻¹
CCCCNC(=O)n1ccnc1C | 0.3 min⁻¹ | 2410 µM | 

Continued, in another order:

k3 [3] | Ki (Pancreatic elastase) | SMILES | also measured
0.12 min⁻¹ | 470 µM | CCCCNC(=O)n1ccnc1CC | 
0.06 min⁻¹ | 7230 µM | CCCCNC(=O)n1cnc(C)c1 | 
0.322 min⁻¹ | 840 µM | CCC[C@H](NC(=O)n1ccnc1)C(=O)OC | Ki (Neutrophil elastase): 320 µM; k3 [6]: 9.6 min⁻¹
0.12 min⁻¹ | 2410 µM | CCCCCCCc1nccn1C(=O)NCCCC | 
